From ChEMBL document CHEMBL1155937, “Substituted 3-((Z)-2-(4-nitrophenyl)-2-(1H-tetrazol-5-yl) vinyl)-4H-chromen-4-ones as novel anti-MRSA agents: synthesis, SAR, and in-vitro assessment” (Bioorg Med Chem Lett, 2008)
In brackets after ≈: the same amount, converted by molar mass.

Tests used:
[1] = test system: Streptococcus pneumoniae; assay: Antibacterial activity against Streptococcus pneumoniae ATCC 49619 after 24 hrs by twofold serial dilution method; assay type: functional; conditions: ATCC 49619, 24 h
Summary of the method: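 About 10⁴ CFU applied per spot. Incubated at 35 °C in 5% CO₂ and growth scored at 24 h. DMSO served as solvent control. Twofold differences were confirmed by a third repetition.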

[2] = test system: Staphylococcus aureus; assay: Antibacterial activity against methicillin-sensitive Staphylococcus aureus ATCC 13709 Smith after 24 hrs by twofold serial dilution method; assay type: functional
Summary of the method: (§1)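 CLSI agar-dilution MIC on Mueller Hinton agar with serial twofold drug dilutions. About 10⁴ CFU applied per spot by multipoint inoculator. Incubated at 35 °C and growth scored at 24 h. DMSO served as solvent control. S. aureus ATCC 29213 was the QC strain. Twofold differences were confirmed by a third repetition, and the more frequent result was reported.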

[3] = test system: Enterococcus faecalis; assay: Antibacterial activity against Enterococcus faecalis ATCC 29212 after 24 hrs by twofold serial dilution method; assay type: functional; conditions: ATCC 29212, 24 h; summary of the method: as §1
[4] = test system: Staphylococcus aureus; assay: Antibacterial activity against methicillin-resistant Staphylococcus aureus 032 after 24 hrs by twofold serial dilution method; assay type: functional
Summary of the method: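 Agar dilution MIC per CLSI on Mueller Hinton agar with serial twofold drug dilutions. About 10⁴ CFU applied per spot with a multipoint inoculator, incubated at 35 °C, and growth scored at 24 h. DMSO served as solvent control. Twofold discrepancies were confirmed by a third repetition, and the more frequent value was reported.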

[5] = test system: Escherichia coli; assay: Antibacterial activity against Escherichia coli ATCC 25922 after 24 hrs by twofold serial dilution method; assay type: functional; conditions: ATCC 25922, 24 h; summary of the method: as §1
[6] = pKa of the compound; assay type: physicochemical

Compound: Cc1ccc2occ(/C=C(/c3ccc([N+](=O)[O-])cc3)c3nnn[nH]3)c(=O)c2c1
- MIC [1]: > 32 µg/mL
- MIC [2]: 8 µg/mL (≈ 21.3 µM)
- MIC [3]: > 32 µg/mL
- MIC [4]: > 32 µg/mL
- MIC [5]: > 32 µg/mL

Compound: O=C(O)c1cn(C2CC2)c2cc(N3CCNCC3)c(F)cc2c1=O [CIPROFLOXACIN]
- MIC [1]: 2 µg/mL (≈ 6.04 µM)
- MIC [2]: 0.12 µg/mL (≈ 0.362 µM)
- MIC [3]: 0.5 µg/mL (≈ 1.51 µM)
- MIC [4]: > 32 µg/mL
- MIC [5]: > 32 µg/mL

Compound: O=c1c(/C=C(/c2ccc([N+](=O)[O-])cc2)c2nnn[nH]2)coc2ccc(F)cc12
- MIC [1]: 0.5 µg/mL (≈ 1.32 µM)
- MIC [2]: 8 µg/mL (≈ 21.1 µM)
- MIC [3]: 4 µg/mL (≈ 10.5 µM)
- MIC [4]: 0.5 µg/mL (≈ 1.32 µM)
- MIC [5]: > 32 µg/mL

Compound: CC1(C)S[C@@H]2[C@H](NC(=O)[C@H](N)c3ccccc3)C(=O)N2[C@H]1C(=O)O [AMPICILLIN]
- MIC [1]: 0.06 µg/mL (≈ 0.172 µM)
- MIC [2]: 0.25 µg/mL (≈ 0.715 µM)
- MIC [3]: 0.5 µg/mL (≈ 1.43 µM)
- MIC [4]: > 32 µg/mL
- MIC [5]: > 32 µg/mL

Compound: CC[C@H]1OC(=O)[C@H](C)[C@@H](O[C@H]2C[C@@](C)(OC)[C@@H](O)[C@H](C)O2)[C@H](C)[C@@H](O[C@@H]2O[C@H](C)C[C@H](N(C)C)[C@H]2O)[C@](C)(O)C[C@@H](C)C(=O)[C@H](C)[C@@H](O)[C@]1(C)O [ERYTHROMYCIN]
- MIC [1]: 0.12 µg/mL (≈ 0.164 µM)
- MIC [2]: 0.5 µg/mL (≈ 0.681 µM)
- MIC [3]: 2 µg/mL (≈ 2.73 µM)
- MIC [4]: > 32 µg/mL
- MIC [5]: > 32 µg/mL

Compound: O=c1c(/C=C(/c2ccc([N+](=O)[O-])cc2)c2nnn[nH]2)coc2c(Cl)cc(Cl)cc12
- MIC [1]: 1 µg/mL (≈ 2.32 µM)
- MIC [2]: 16 µg/mL (≈ 37.2 µM)
- MIC [3]: 8 µg/mL (≈ 18.6 µM)
- MIC [4]: 2 µg/mL (≈ 4.65 µM)
- MIC [5]: > 32 µg/mL

Compound: Cc1cc(C)c2occ(/C=C(/c3ccc([N+](=O)[O-])cc3)c3nnn[nH]3)c(=O)c2c1
- MIC [1]: 16 µg/mL (≈ 41.1 µM)
- MIC [2]: 8 µg/mL (≈ 20.5 µM)
- MIC [3]: 16 µg/mL (≈ 41.1 µM)
- MIC [4]: 2 µg/mL (≈ 5.14 µM)
- MIC [5]: > 32 µg/mL

Compound: O=c1c(/C=C(/c2ccc([N+](=O)[O-])cc2)c2nnn[nH]2)coc2ccc(Br)cc12
- MIC [1]: > 32 µg/mL
- MIC [2]: > 32 µg/mL
- MIC [3]: > 32 µg/mL
- MIC [4]: > 32 µg/mL
- MIC [5]: > 32 µg/mL

Compound: Cc1cc2occ(/C=C(/c3ccc([N+](=O)[O-])cc3)c3nnn[nH]3)c(=O)c2cc1Cl
- MIC [1]: 16 µg/mL (≈ 39 µM)
- MIC [2]: 16 µg/mL (≈ 39 µM)
- MIC [3]: 16 µg/mL (≈ 39 µM)
- MIC [4]: 4 µg/mL (≈ 9.76 µM)
- MIC [5]: > 32 µg/mL

Compound: O=c1c(/C=C(/c2ccc([N+](=O)[O-])cc2)c2nnn[nH]2)coc2ccc(Cl)cc12
- MIC [1]: > 32 µg/mL
- MIC [2]: > 32 µg/mL
- MIC [3]: > 32 µg/mL
- MIC [4]: > 32 µg/mL
- MIC [5]: > 32 µg/mL

Compound: O=c1c(-c2nnn[nH]2)coc2ccccc12
- pKa [6]: 5.85
